Test results taken from PMC7452664 (International Journal for Parasitology: Drugs and Drug …, 2020).
“Also recorded” adds a separate entry of the source. Where two headings read alike, the source gives them in different places.

Legend:
[1] = tested on: L. infantum promastigotes; experiment: Anti-L. infantum promastigotes drug test; type: cell-based, Leishmania infantum; settings: 48 h; for parasite-killing effect on promastigotes: data not shown
Outline: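 Promastigotes from a 4-day culture, 1 × 10^5/well, exposed to increasing concentrations for 48 h at 26 °C. Amphotericin B 0.25 μM as positive control. Cells lysed (1% Triton X-100, 2.9% sodium citrate), then 5 mM p-nitrophenyl phosphate added for 2 h at 37 °C. Stopped with 1 N NaOH and read at OD 405 nm. Inhibition calculated versus untreated controls.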

[2] = tested on: P. falciparum 3D7 intraerythrocytic stage; experiment: P. falciparum growth inhibition assay; type: cell-based, Plasmodium falciparum; settings: for IC50: 3D7, 48 h, read-out: IC50 P. falciparum
Outline: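 Sorbitol-synchronized 3D7 rings in RBCs at 3% hematocrit, 0.8% parasitemia. Exposed 48 h at 37 °C (5% CO2, 2% O2, 93% N2), in triplicate. Chloroquine 80 nM as reference. Parasitemia measured by flow cytometry after SYTO 11 staining, with uninfected and untreated infected controls. Values standardized to chloroquine; inhibition versus untreated; IC50 from sigmoidal variable-slope fit.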

[3] = tested on: T. cruzi intracellular amastigotes; experiment: Drug test on intracellular amastigotes of T. cruzi; type: cell-based, Trypanosoma cruzi; settings: 72 h; for inhibition of T. cruzi amastigote numbers (highest reduction): concentration not given; for IC50: Trypanosoma cruzi, Vero; for antitrypanosomal activity on T. cruzi: data not shown
Outline: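 Gamma-irradiated (2200 rad) Vero cells, 3.6 × 10^4/well, plated overnight at 37 °C, 5% CO2. […] Serial dilutions added for 72 h, in quadruplicate, with benznidazole 2 μM as control. Fluorescence read at Ex 544/Em 612 nm. Inhibition versus infected untreated wells; IC50 from sigmoidal variable-slope fit.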

[4] = tested on: T. brucei brucei 427 strain, bloodstream stage; experiment: Screening of drugs against T. brucei; type: cell-based, Trypanosoma brucei brucei; settings: for IC50: Trypanosoma brucei
Outline: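 Strain 427 bloodstream forms in HMI-9 were pelleted (900 g, 10 min) and seeded at 5 × 10^5/well in warm medium with serial dilutions, in triplicate. Suramin 100 μM as positive control. After 24 h, Alamar Blue added and incubated 4 h at 37 °C. Fluorescence read at Ex 530/Em 590 nm. Inhibition versus untreated; IC50 from sigmoidal variable-slope fit.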

[5] = tested on: L. infantum intra-macrophage amastigotes; experiment: Drug test on L. infantum intra-macrophage amastigotes; type: cell-based, Leishmania infantum; settings: for decrease of number of intracellular amastigotes / reduction of percentage of infected macrophages: highest non-cytotoxic dose; for IC50: Leishmania infantum, U-937, 48 h, read-out: IC50 (parasite-killing activity, L. infantum intracellular amastigotes)
Outline: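 U937 cells were PMA-differentiated (50 nM, 48 h) and infected with 6-day metacyclic promastigotes at 10:1 for 24 h, then washed. Infected cells (5 × 10^4) were treated for 48 h in chamber slides, in duplicate, at concentrations non-toxic to macrophages (MTT, 48 h). Meglumine antimoniate 273 μM as control. Methanol-fixed, Giemsa-stained; 200 cells counted for infected macrophages and amastigotes.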

[6] = ref Barnard et al., 1993; cited from earlier work
T. brucei [7] = settings: ref Barnard et al., 1993; cited from earlier work
[8] = ref Schaefer et al., 2012; cited from earlier work
[9] = tested on: L. mexicana promastigotes; settings: concentrations as high as 0.5 mM; ref Turrens and Cazzulo, 1987; cited from earlier work
BS forms of T.brucei = settings: read-out: IC50 BS forms of T.brucei; ref Chambers et al., 2008; cited from earlier work
T. cruzi epimastigotes = settings: read-out: IC50 T. cruzi epimastigotes; ref Turrens, 1986; cited from earlier work
T. brucei [10] = settings: read-out: IC50 T. brucei; different T. brucei strain; ref Barquilla et al., 2008; cited from earlier work
[11] = read-out: IC50 T. cruzi intracelular amastigotes
[12] = 24 h, read-out: IC50 T. brucei Bloodstream stage
[13] = 24 h, read-out: IC50 T. brucei brucei
[14] = read-out: IC50 T. cruzi amastigotes

O=CC[C@@H](O)[C@H](O)[C@H](O)CO [2DG, 2-deoxy-D-glucose]
parasite-killing effect on promastigotes ([1]; 0.2 mM): slight parasite-killing effect
P. falciparum growth inhibition ([2]; 48 h): growth inhibition values close to those obtained by CQ
inhibition of T. cruzi amastigote numbers (highest reduction) [3]: 89.3%
IC50 [3, 11]: 7270 ± 0.47 µM
parasite-killing activity on T. brucei ([4]; 24 h): No parasite-killing activity was detected

O=C(O)C(=O)CBr [3BP, 3-bromopyruvic acid]
parasite-killing effect on promastigotes ([1]; 37 μM): slight parasite-killing effect
decrease of number of intracellular amastigotes ([5]; 75 μM, 48 h): 78.3%
reduction of percentage of infected macrophages ([5]; 75 μM, 48 h): 48.4%
IC50 [5]: 24.9 µM
toxicity in humans [6]: toxicity in humans
concentration inhibiting motility and growth of T. brucei (T. brucei [7]): 13.4 µM
P. falciparum growth inhibition ([2]; 48 h): slight effect on parasite growth inhibition; also recorded: no efficacy
safety in rodents [8]: apparently being safe in rodents, where only a reduction in body weight was recorded
antitrypanosomal activity on T. cruzi [3]: did not show consistent antitrypanosomal activity; also recorded: no efficacy
parasite-killing activity on T. brucei ([4]; 24 h, concentration not given): 93.2%
IC50 [4, 12]: 76.6 µM
IC50 [4, 13]: 76.6 µM

C[C@@H]1[C@H](O)[C@@H](C)/C=C/C=C/C=C/C=C/C=C/C=C/C=C/[C@H](O[C@@H]2O[C@H](C)[C@@H](O)[C@H](N)[C@@H]2O)C[C@@H]2O[C@](O)(C[C@@H](O)C[C@@H](O)[C@H](O)CC[C@@H](O)C[C@@H](O)CC(=O)O[C@H]1C)C[C@H](O)[C@H]2C(=O)O [AmB, amphotericyn B]
survival rate of L. infantum promastigotes ([1]; 0.25 μM): 36%

CCN(CC)CCCC(C)Nc1ccnc2cc(Cl)ccc12 (stereo not drawn) [CQ, chloroquine]
inhibition at 0.08 µM ([2]; Plasmodium falciparum, 3D7, read-out: parasite growth inhibition): > 90%

O=C(O)C(Cl)Cl [DCA, dichloroacetic acid]
effect on L. infantum promastigote survival [1]: did not detectably impair
decrease of number of intracellular amastigotes ([5]; 25 mM, 48 h): 90.7%
reduction of percentage of infected macrophages ([5]; 25 mM, 48 h): 74.4%
IC50 [5]: 632 µM
P. falciparum growth inhibition ([2]; 48 h): growth inhibition values close to those obtained by CQ
IC50 [3, 14]: 25800 µM
IC50 [3, 11]: 25800 ± 59 µM
inhibition of T. cruzi amastigotes, highest value ([3]; high concentrations (up to 100 mM)): 74.1%
concentration achieving complete clearance of cultured T. brucei brucei ([4]; 24 h): 12.5 mM
IC50 [4, 12]: 1240 µM

O=C(O)c1nn(Cc2ccc(Cl)cc2Cl)c2ccccc12 [LND, lonidamine]
effect on L. mexicana promastigotes [9]: only a leishmaniostatic effect was observed
effect on L. infantum promastigote survival [1]: did not detectably impair; also recorded: no effect was detected
concentration of peak antimalarial activity ([2]; 48 h): 300 µM
IC50 ([2]; Plasmodium falciparum): 209 µM
IC50 (BS forms of T.brucei): 50 µM
inhibition of T. cruzi amastigote numbers (highest reduction) [3]: 99.4%
IC50 [3, 14]: 82.4 µM
IC50 [3, 11]: 82.4 µM
parasite-killing activity on T. brucei ([4]; 24 h, concentration not given): 97.7%
IC50 [4, 12]: 26.8 µM
IC50 [4, 13]: 26.8 µM
IC50 (T. cruzi epimastigotes): 80 µM

CN(C)C(=N)N=C(N)N [MET, metformin]
effect on L. infantum promastigote survival [1]: did not detectably impair
P. falciparum growth inhibition ([2]; 48 h): growth inhibition values close to those obtained by CQ
IC50 [3, 14]: 18500 µM
IC50 [3, 11]: 18500 ± 18 µM
parasite elimination, T. brucei ([4]; 20 mM, 24 h): 57%
IC50 [4, 12]: 17300 ± 15 µM

CO[C@H]1C[C@@H]2CC[C@@H](C)[C@@](O)(O2)C(=O)C(=O)N2CCCC[C@H]2C(=O)O[C@H]([C@H](C)C[C@@H]2CC[C@@H](O)[C@H](OC)C2)CC(=O)[C@H](C)/C=C(\C)[C@@H](O)[C@@H](OC)C(=O)[C@H](C)C[C@H](C)/C=C/C=C/C=C/1C [SIR, sirolimus]
effect on L. infantum promastigote survival [1]: did not detectably impair
effect on parasite burden and infected macrophages ([5]; 10 μM, data not shown): modest increase of the parasite burden and number of infected macrophages
anti-parasitic effect on L. infantum intra-macrophage amastigotes ([5]; 48 h, data not shown): did not show any parasiticidal effect; also recorded: increase of parasite load
P. falciparum growth inhibition ([2]; 48 h): growth inhibition values close to those obtained by CQ
IC50 ([2]; Plasmodium falciparum): ~2.5 µM
IC50 (T. brucei [10]): 0.152 µM
antitrypanosomal activity on T. cruzi [3]: did not show consistent antitrypanosomal activity; also recorded: did not affect the viability
concentration achieving complete clearance of cultured T. brucei brucei ([4]; 24 h): 0.00685 mM
IC50 [4, 12]: 2.14 µM

Cc1ccc(C(=O)Nc2ccc(S(=O)(=O)O)c3cc(S(=O)(=O)O)cc(S(=O)(=O)O)c23)cc1NC(=O)c1cccc(NC(=O)Nc2cccc(C(=O)Nc3cc(C(=O)Nc4ccc(S(=O)(=O)O)c5cc(S(=O)(=O)O)cc(S(=O)(=O)O)c45)ccc3C)c2)c1 [SUR, suramin]
parasite clearance, T. brucei ([4]; 100 μM, control drug): 96%
